Assay results taken from ChEMBL document CHEMBL4043303, “Development of Novel Melanocortin Receptor Agonists Based on the Cyclic Peptide Framework of Sunflower Trypsin Inhibitor-1” (J Med Chem, 2018).
Where a SMILES comes first, the peptide text is derived from it. Bridges are numbered along the chain shown (N, C = ends). [ ]: non-standard residue; d: D form. NMeW = CN[C@@H](Cc1c[nH]c2ccccc12)C(=O)O

How the values were obtained:
[1] = target: T1, Melanocyte-stimulating hormone receptor (Homo sapiens, UniProt Q01726); test: Displacement of [125I]-NDP-alpha-MSH from human MC1R LBD expressed in HEK293 cell membranes incubated for 16 to 23 hrs in dark by scintillation proximity assay; design: concentration or dose not given beside the values; conditions: for inhibition: concentration not given here
[2] = target: T2, Melanocortin receptor 4 (Homo sapiens, UniProt P32245); test: Agonist activity at human MC4R expressed in high doxycyclin-treated HEK293 cell membranes assessed as increase in cAMP production after 15 mins by HTRF method; assay type: functional, cell-based
T2 sequence (P32245 whole entry): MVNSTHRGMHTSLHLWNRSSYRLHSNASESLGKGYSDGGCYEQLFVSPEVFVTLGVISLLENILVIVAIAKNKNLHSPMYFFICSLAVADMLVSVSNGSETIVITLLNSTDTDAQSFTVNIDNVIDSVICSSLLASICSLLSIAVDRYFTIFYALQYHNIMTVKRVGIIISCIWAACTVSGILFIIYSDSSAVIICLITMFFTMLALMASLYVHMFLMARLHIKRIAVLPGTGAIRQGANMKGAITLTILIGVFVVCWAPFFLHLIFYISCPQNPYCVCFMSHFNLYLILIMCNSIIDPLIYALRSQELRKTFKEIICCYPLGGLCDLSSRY
Summary of the method: (§1)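 T-REx-293 cells stably expressing doxycycline-inducible human MC1R, MC3R or MC4R; expression induced 24 h with 0.1 ng/mL (low) or 10 ng/mL (high, MC4R only) doxycycline. 1000 cells/well in HBSS, 20 mM HEPES pH 7.4, 0.1% BSA, 1 mM IBMX; stimulated at 37 °C. Time-resolved FRET cAMP read-out normalized to NDP-α-MSH maximum.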

[3] = target: T2, Melanocortin receptor 4; test: Agonist activity at human MC4R expressed in low doxycyclin-treated HEK293 cell membranes assessed as increase in cAMP production after 45 mins by HTRF method; assay type: functional, cell-based; summary of the method: as §1
[4] = target: T3, Melanocortin receptor 3 (Homo sapiens, UniProt P41968); test: Displacement of [125I]-NDP-alpha-MSH from human MC3R LBD expressed in HEK293 cell membranes incubated for 16 to 23 hrs in dark by scintillation proximity assay; design: concentration or dose not given beside the values; conditions: for inhibition: concentration not given here
T3 sequence (P41968 whole entry, the tested form may be a part): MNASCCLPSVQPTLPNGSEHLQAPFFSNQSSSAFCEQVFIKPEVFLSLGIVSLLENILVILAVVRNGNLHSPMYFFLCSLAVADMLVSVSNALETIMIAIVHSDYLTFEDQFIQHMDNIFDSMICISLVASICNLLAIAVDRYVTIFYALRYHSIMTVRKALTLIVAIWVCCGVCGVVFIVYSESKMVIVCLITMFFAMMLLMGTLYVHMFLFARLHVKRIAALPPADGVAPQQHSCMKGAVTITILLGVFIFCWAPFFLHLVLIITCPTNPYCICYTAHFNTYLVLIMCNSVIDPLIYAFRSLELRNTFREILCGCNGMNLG

[5] = Solubility of the compound in water at 1 mM; assay type: physicochemical; conditions: buffer, 1000 µM
[6] = target: T2, Melanocortin receptor 4; test: Displacement of [125I]-NDP-alpha-MSH from human MC4R LBD expressed in HEK293 cell membranes incubated for 16 to 23 hrs in dark by scintillation proximity assay; design: concentration or dose not given beside the values; conditions: for inhibition: concentration not given here
[7] = target: T1, Melanocyte-stimulating hormone receptor; test: Agonist activity at human MC1R expressed in low doxycyclin-treated HEK293 cell membranes assessed as increase in cAMP production after 45 mins by HTRF method; assay type: functional, cell-based
[8] = target: T3, Melanocortin receptor 3; test: Agonist activity at human MC3R expressed in low doxycyclin-treated HEK293 cell membranes assessed as increase in cAMP production after 45 mins by HTRF method; assay type: functional, cell-based; design: concentration or dose not given beside the values; summary of the method: as §1
[9] = target: Melanocortin receptor 5 (Homo sapiens, UniProt P33032); test: Displacement of [125I]-NDP-alpha-MSH from human MC5R LBD expressed in HEK293 cell membranes incubated for 16 to 23 hrs in dark by scintillation proximity assay; design: concentration or dose not given beside the values; conditions: for inhibition: concentration not given here
Melanocortin receptor 5, sequence (P33032 whole entry, the tested form may be a part): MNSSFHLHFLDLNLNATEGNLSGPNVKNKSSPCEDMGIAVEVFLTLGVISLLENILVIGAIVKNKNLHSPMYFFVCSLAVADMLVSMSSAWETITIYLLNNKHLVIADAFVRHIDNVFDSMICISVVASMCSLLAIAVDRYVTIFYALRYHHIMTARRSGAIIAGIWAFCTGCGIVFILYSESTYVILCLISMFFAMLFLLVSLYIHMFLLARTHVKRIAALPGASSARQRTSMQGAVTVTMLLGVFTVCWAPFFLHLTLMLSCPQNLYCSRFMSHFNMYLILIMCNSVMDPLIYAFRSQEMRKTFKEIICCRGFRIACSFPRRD

CC[C@H](C)[C@@H]1NC(=O)[C@@H]2CCCN2C(=O)[C@H](Cc2c[nH]c3ccccc23)NC(=O)[C@H](CCCNC(=N)N)NC(=O)[C@@H](Cc2ccccc2)NC(=O)[C@H](Cc2cnc[nH]2)NC(=O)[C@H]([C@@H](C)O)NC(=O)[C@@H]2CSSC[C@H](NC1=O)C(=O)N[C@@H](Cc1ccccc1)C(=O)N1CCC[C@H]1C(=O)N[C@@H](CC(=O)O)C(=O)NCC(=O)N[C@@H](CCCNC(=N)N)C(=O)N2
inhibition [1]: 100%
Activity [2]: 100%
Activity [3]: 100%
inhibition [4]: 100%
solubility [5]: Soluble
inhibition [6]: 100%
Activity [7]: 100%
Activity [8]: 100%
inhibition [9]: 100%

CC[C@H](C)[C@@H]1NC(=O)[C@@H]2CCCN2C(=O)[C@@H]2CCCN2C(=O)[C@H]([C@@H](C)CC)NC(=O)[C@H](CO)NC(=O)[C@H](C)NC(=O)[C@H]([C@H](C)O)NC(=O)[C@@H]2CSSC[C@H](NC1=O)C(=O)N(C)[C@@H](Cc1cnc[nH]1)C(=O)N[C@H](Cc1ccccc1)C(=O)N(C)[C@@H](CCCNC(=N)N)C(=O)N(C)[C@@H](Cc1c[nH]c3ccccc13)C(=O)N[C@@H](CCCNC(=N)N)C(=O)N2
inhibition [1]: 100%
Activity [2]: 100%
Activity [3]: 100%
inhibition [4]: 100%
inhibition [6]: 100%
Activity [7]: 100%
Activity [8]: 100%
inhibition [9]: 100%

CC[C@H](C)[C@@H]1NC(=O)[C@@H]2CCCN2C(=O)[C@@H]2CCCN2C(=O)[C@H]([C@@H](C)CC)NC(=O)[C@H](CO)NC(=O)[C@H](C)NC(=O)[C@H]([C@H](C)O)NC(=O)[C@@H]2CSSC[C@H](NC1=O)C(=O)N[C@@H](Cc1cnc[nH]1)C(=O)N[C@@H](Cc1ccccc1)C(=O)N[C@@H](CCCNC(=N)N)C(=O)N[C@@H](Cc1c[nH]c3ccccc13)C(=O)N[C@@H](CCCNC(=N)N)C(=O)N2
Ki [1]: 0.363 µM
inhibition [1]: 100%
Activity [2]: 100%
EC50 [2]: 3.09 µM
Activity [3]: 100%
EC50 [3]: > 100 µM
Ki [4]: 23.4 µM
inhibition [4]: 100%
solubility [5]: Soluble
Ki [6]: 25.1 µM
inhibition [6]: 100%
Activity [7]: 100%
EC50 [7]: 0.0417 µM
Activity [8]: 100%
EC50 [8]: 2.14 µM
IC50 [9]: 4.07 µM
inhibition [9]: 100%

CC[C@H](C)[C@@H]1NC(=O)[C@@H]2CCCN2C(=O)[C@@H]2CCCN2C(=O)[C@H]([C@@H](C)CC)NC(=O)[C@H](CO)NC(=O)[C@H](C)NC(=O)[C@H]([C@H](C)O)NC(=O)[C@@H]2CSSC[C@H](NC1=O)C(=O)N(C)[C@@H](Cc1cnc[nH]1)C(=O)N[C@H](Cc1ccccc1)C(=O)N[C@@H](CCCNC(=N)N)C(=O)N(C)[C@@H](Cc1c[nH]c3ccccc13)C(=O)N[C@@H](CCCNC(=N)N)C(=O)N2
inhibition [1]: 100%
Activity [2]: 100%
Activity [3]: 100%
inhibition [4]: 100%
inhibition [6]: 100%
Activity [7]: 100%
Activity [8]: 100%
inhibition [9]: 100%

CC[C@H](C)[C@@H]1NC(=O)[C@@H]2CCCN2C(=O)[C@H](Cc2c[nH]c3ccccc23)N(C)C(=O)[C@H](CCCNC(=N)N)NC(=O)[C@@H](Cc2ccccc2)NC(=O)[C@H](Cc2cnc[nH]2)NC(=O)[C@H]([C@@H](C)O)NC(=O)[C@@H]2CSSC[C@H](NC1=O)C(=O)N[C@@H](Cc1ccccc1)C(=O)N1CCC[C@H]1C(=O)N[C@@H](CC(=O)O)C(=O)NCC(=O)N[C@@H](CCCNC(=N)N)C(=O)N2 (cyclo(CFPDGRCTH[dF]R[NMeW]PI); disulfide 1-7)
inhibition [1]: 100%
Activity [2]: 100%
Activity [3]: 100%
inhibition [4]: 100%
solubility [5]: Soluble
inhibition [6]: 100%
Activity [7]: 100%
Activity [8]: 100%
inhibition [9]: 100%

CC[C@H](C)[C@@H]1NC(=O)[C@@H]2CCCN2C(=O)[C@@H]2CCCN2C(=O)[C@H]([C@@H](C)CC)NC(=O)[C@H](CO)NC(=O)[C@H](C)NC(=O)[C@H]([C@H](C)O)NC(=O)[C@@H]2CSSC[C@H](NC1=O)C(=O)N[C@@H](Cc1cnc[nH]1)C(=O)N[C@H](Cc1ccccc1)C(=O)N[C@@H](CCCNC(=N)N)C(=O)N(C)[C@@H](Cc1c[nH]c3ccccc13)C(=O)N[C@@H](CCCNC(=N)N)C(=O)N2
inhibition [1]: 100%
Activity [2]: 100%
Activity [3]: 100%
inhibition [4]: 100%
inhibition [6]: 100%
Activity [7]: 100%
Activity [8]: 100%
inhibition [9]: 100%

CC[C@H](C)[C@@H]1NC(=O)[C@@H]2CCCN2C(=O)[C@@H]2CCCN2C(=O)[C@H]([C@@H](C)CC)NC(=O)[C@H](CO)NC(=O)[C@H](C)NC(=O)[C@H]([C@H](C)O)NC(=O)[C@@H]2CSSC[C@H](NC1=O)C(=O)N(C)[C@@H](Cc1cnc[nH]1)C(=O)N[C@H](Cc1ccccc1)C(=O)N(C)[C@@H](CCCNC(=N)N)C(=O)N[C@@H](Cc1c[nH]c3ccccc13)C(=O)N[C@@H](CCCNC(=N)N)C(=O)N2
inhibition [1]: 100%
Activity [2]: 100%
Activity [3]: 100%
inhibition [4]: 100%
inhibition [6]: 100%
Activity [7]: 100%
Activity [8]: 100%
inhibition [9]: 100%

CC[C@H](C)[C@@H]1NC(=O)[C@@H]2CCCN2C(=O)[C@H](Cc2c[nH]c3ccccc23)N(C)C(=O)[C@H](CCCNC(=N)N)N(C)C(=O)[C@@H](Cc2ccccc2)NC(=O)[C@H](Cc2cnc[nH]2)NC(=O)[C@H]([C@@H](C)O)NC(=O)[C@@H]2CSSC[C@H](NC1=O)C(=O)N[C@@H](Cc1ccccc1)C(=O)N1CCC[C@H]1C(=O)N[C@@H](CC(=O)O)C(=O)NCC(=O)N[C@@H](CCCNC(=N)N)C(=O)N2
inhibition [1]: 100%
Activity [2]: 100%
Activity [3]: 100%
inhibition [4]: 100%
solubility [5]: Soluble
inhibition [6]: 100%
Activity [7]: 100%
Activity [8]: 100%
inhibition [9]: 100%

CC[C@H](C)[C@@H]1NC(=O)[C@@H]2CCCN2C(=O)[C@H](Cc2c[nH]c3ccccc23)NC(=O)[C@H](CCCNC(=N)N)N(C)C(=O)[C@@H](Cc2ccccc2)NC(=O)[C@H](Cc2cnc[nH]2)NC(=O)[C@H]([C@@H](C)O)NC(=O)[C@@H]2CSSC[C@H](NC1=O)C(=O)N[C@@H](Cc1ccccc1)C(=O)N1CCC[C@H]1C(=O)N[C@@H](CC(=O)O)C(=O)NCC(=O)N[C@@H](CCCNC(=N)N)C(=O)N2
inhibition [1]: 100%
Activity [2]: 100%
Activity [3]: 100%
inhibition [4]: 100%
solubility [5]: Soluble
inhibition [6]: 100%
Activity [7]: 100%
Activity [8]: 100%
inhibition [9]: 100%

CC[C@H](C)[C@@H]1NC(=O)[C@@H]2CCCN2C(=O)[C@H](Cc2c[nH]c3ccccc23)NC(=O)[C@H](CCCNC(=N)N)NC(=O)[C@@H](Cc2ccccc2)NC(=O)[C@H](Cc2cnc[nH]2)N(C)C(=O)[C@H]([C@@H](C)O)NC(=O)[C@@H]2CSSC[C@H](NC1=O)C(=O)N[C@@H](Cc1ccccc1)C(=O)N1CCC[C@H]1C(=O)N[C@@H](CC(=O)O)C(=O)NCC(=O)N[C@@H](CCCNC(=N)N)C(=O)N2
inhibition [1]: 100%
Activity [2]: 100%
Activity [3]: 100%
inhibition [4]: 100%
solubility [5]: Soluble
inhibition [6]: 100%
Activity [7]: 100%
Activity [8]: 100%
inhibition [9]: 100%

CC[C@H](C)[C@@H]1NC(=O)[C@@H]2CCCN2C(=O)[C@H](Cc2c[nH]c3ccccc23)NC(=O)[C@H](CCCNC(=N)N)N(C)C(=O)[C@@H](Cc2ccccc2)NC(=O)[C@H](Cc2cnc[nH]2)N(C)C(=O)[C@H]([C@@H](C)O)NC(=O)[C@@H]2CSSC[C@H](NC1=O)C(=O)N[C@@H](Cc1ccccc1)C(=O)N1CCC[C@H]1C(=O)N[C@@H](CC(=O)O)C(=O)NCC(=O)N[C@@H](CCCNC(=N)N)C(=O)N2
inhibition [1]: 100%
Activity [2]: 100%
Activity [3]: 100%
inhibition [4]: 100%
solubility [5]: Soluble
inhibition [6]: 100%
Activity [7]: 100%
Activity [8]: 100%
inhibition [9]: 100%

CC[C@H](C)[C@@H]1NC(=O)[C@@H]2CCCN2C(=O)[C@@H]2CCCN2C(=O)[C@H]([C@@H](C)CC)NC(=O)[C@H](CO)NC(=O)[C@H](C)NC(=O)[C@H]([C@H](C)O)NC(=O)[C@@H]2CSSC[C@H](NC1=O)C(=O)N(C)[C@@H](Cc1cnc[nH]1)C(=O)N[C@H](Cc1ccccc1)C(=O)N[C@@H](CCCNC(=N)N)C(=O)N[C@@H](Cc1c[nH]c3ccccc13)C(=O)N[C@@H](CCCNC(=N)N)C(=O)N2
inhibition [1]: 100%
Activity [2]: 100%
Activity [3]: 100%
inhibition [4]: 100%
inhibition [6]: 100%
Activity [7]: 100%
Activity [8]: 100%
inhibition [9]: 100%
